The data set in a line: Toxicity liver stage against HepG2, at 10uM. Format: cell-based. The arrangement: test concentration 10 uM, cell line HepG2-A16-CD81EGFP. Conditions: human, HepG2-A16-CD81EGFP cells; read-out: INHIBITION
In short, it runs like this: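 Uninfected HepG2-A16-CD81EGFP cells, 3 × 10^3 per well, 1536-well, plated on prespotted compound at 10 μM final, parasite-free screening media added to match infected plates; puromycin 10 μM positive, DMSO 0.5% negative; run in parallel with 48 h PbLuc assay at 37 °C, 5% CO2; viability by CellTiter-Glo luminescence, normalized to controls.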

`Cc1ccc(NS(=O)(=O)c2cc3c(c(C(=O)O)c2)OCCO3)cc1F`: the cytotoxicity at 10 µM was -5.77%.

Regarding `Cc1ccccc1N1CCN(C(=O)c2cccnc2-n2cncn2)CC1`, the cytotoxicity at 10 µM came to 8.35%.

For the compound `CC(C)COCC1CN(C(=O)c2cscn2)Cc2ncn(C)c21` (centres undefined), the cytotoxicity at 10 µM is -109%.

With `Cc1nc(C)n(CC2CCCCN2Cc2ncc(C(C)(C)C)o2)n1` (centres undefined), the cytotoxicity at 10 µM worked out at 0.299%.

`CN1CCN(Cc2ccncc2)C(=O)C12CCN(c1nccs1)CC2`: the cytotoxicity at 10 µM was -2.82%.

Regarding `COc1cc(CC2CC(C(N)=O)=NO2)cc2c1OCO2` (centres undefined), the cytotoxicity at 10 µM was 5.32%.

As for `O=C(CCn1c(C(F)F)cc2cccnc21)NC1CCCCC1`, the cytotoxicity at 10 µM was -27.9%.

As to `Cc1cnc(N2CCCn3c(nnc3Cn3cccn3)C2)nc1`, the cytotoxicity at 10 µM is 6.19%.

In the case of `CC(C)C[C@@H]1N[C@H](C(=O)NC2CCOCC2)Cc2c[nH]c3cccc1c23`, the cytotoxicity at 10 µM is 8.24%.

Turning to `O=S(=O)(N1CCCCCC1)N1CCc2sccc2C1`, the cytotoxicity at 10 µM is -5.6%.

Turning to `CC(C)=CCN1CCN(CCCOc2ccccc2)[C@H]2CS(=O)(=O)C[C@H]21`, the cytotoxicity at 10 µM was -8.34%.

For `Cc1ncsc1C(=O)NCCCN1CCCCCC1=O`, the cytotoxicity at 10 µM was -3.51%.

For `Cc1ccc2c(n1)N(CC(C)C)CCN(S(C)(=O)=O)C2`, the cytotoxicity at 10 µM was -65.7%.

Turning to `Cc1ncccc1C(=O)Nc1cccc(OCC(F)F)n1`, the cytotoxicity at 10 µM is -7.79%.

On to `Cc1c(C2CC2)n[nH]c1NC(=O)C1CCCN(C(=O)NCC(C)C)C1` (centres undefined), for which the cytotoxicity at 10 µM was 13.9%.

Take `Cc1ccc(-c2cc(C)nc(C3CCCN3S(C)(=O)=O)n2)cc1` (centres undefined): the cytotoxicity at 10 µM is -8.27%.

For the compound `Cn1ccc2ccnc(CC3CN(C(=O)C4CCC(F)(F)CC4)C3)c21`, the cytotoxicity at 10 µM is -2.78%.

For the compound `O=C(CC1=CSC2=NCCCN12)N1CCCCCC1c1ccco1` (centres undefined), the cytotoxicity at 10 µM was 10%.

Take `Cc1cnn(CCCNC(=O)NCCC(=O)Nc2ccccc2)c1`: the cytotoxicity at 10 µM is 2.72%.

As for `CNC(=O)c1nc(COc2c(C)occc2=O)no1`, the cytotoxicity at 10 µM was 3.08%.

Turning to `CCc1cnc2c(c1NCc1ccc(OC)cc1)c(=O)n(C)c(=O)n2C`, the cytotoxicity at 10 µM came to 5.79%.

As for `Cc1cccc(CN2C[C@@H]3COC[C@]3(CNC(=O)c3ccccc3)C2)n1`, the cytotoxicity at 10 µM was -0.0606%.

On to `Cn1cc(CN2CCCN(CCCc3ccccc3)CC2)cn1`, for which the cytotoxicity at 10 µM was -50.8%.

With `Cc1cc2n(n1)CC(CNCc1ccccc1-n1cccn1)CN2` (centres undefined), the cytotoxicity at 10 µM is -11.5%.

Take `Cc1ccc(CC(=O)NC2CCN(c3cccc(Cl)c3)C2)cn1` (centres undefined): the cytotoxicity at 10 µM is 2.49%.

For the compound `Cc1nn(C)c(N(C)C)c1CNCc1cccc(OCCN(C)C)c1`, the cytotoxicity at 10 µM amounted to 1.38%.

As to `CN(C)c1cnnc(N2CCN(C(=O)CCC3CCCCC3)CC2)c1`, the cytotoxicity at 10 µM is -1.65%.

With `Cc1cn(CC(=O)NC2CCN(CC3CC3)CC2)c2ccccc12`, the cytotoxicity at 10 µM came to 0.951%.

Turning to `CCOCC1CN(C(=O)c2cscn2)Cc2nnn(CC3CC3)c21` (centres undefined), the cytotoxicity at 10 µM worked out at 1.9%.

As to `CO[C@@H]1CC[C@H]2[C@H]1OCCN2C(=O)c1ccc(C)o1`, the cytotoxicity at 10 µM amounted to 3.68%.

Consider `O=C([C@H]1CC[C@@H]2[C@@H](CCN2Cc2ccsc2)O1)N1CCOCC1`, for which the cytotoxicity at 10 µM is 1.3%.

As for `Cc1cccc(NC(=O)c2nn(C3CCS(=O)(=O)C3)c3c2CCCC3)n1` (centres undefined), the cytotoxicity at 10 µM is 10.5%.

As to `CCCc1noc(C2CCN(C(=O)C3CCCO3)CC2)n1` (centres undefined), the cytotoxicity at 10 µM came to 0.12%.

On to `Cc1cccc(C(C(=O)NCC2(Cn3nc(C)cc3C)CC2)N(C)C)c1` (centres undefined), for which the cytotoxicity at 10 µM worked out at 2.18%.

`NC(=O)N1C[C@H](NC(=O)c2cscn2)[C@@H]2OCCC[C@@H]21`: the cytotoxicity at 10 µM was -99%.

`CSCC[C@H](NC(C)=O)C(=O)N(C)Cc1ccc(-n2cccn2)cc1`: the cytotoxicity at 10 µM was -122%.

On to `COc1cccc(CN2CCCC3(CCN(C(=O)[C@H]4CCCO4)C3)C2)c1` (some centres undefined), for which the cytotoxicity at 10 µM was found to be 5.01%.

For the compound `Cc1cc(C)nc(CN(C)c2nc(C3CCCC3)nc3c2cnn3C)c1`, the cytotoxicity at 10 µM amounted to 12.4%.

As to `CCc1nnc2n1CC(CNCc1ccncc1)CC2` (centres undefined), the cytotoxicity at 10 µM was -15.1%.

For the compound `O=C(NC[C@H]1CCCC[C@H]1O)c1cccc2[nH]c(-c3cccs3)nc12`, the cytotoxicity at 10 µM was -6.95%.

As for `COCC(Nc1ncnc2c1CCNCC2)c1ccccn1` (centres undefined), the cytotoxicity at 10 µM is 0.565%.

`Cc1ccc2nc(C(=O)N3CCC(CCn4cccn4)CC3)cn2c1`: the cytotoxicity at 10 µM was -18.3%.

On to `O=C1CCCN1CCC1CCN(C2CCC3(CCNCC3)CC2)CC1`, for which the cytotoxicity at 10 µM stood at 10.9%.

For `O=C(NCc1ccco1)[C@H]1C[C@@H]2CCN(c3cccc(F)c3)C[C@H]2O1`, the cytotoxicity at 10 µM stood at 8.68%.

In the case of `Cc1cc(CN2CCN(C(=O)c3ccc(=O)n(C)c3)CC2)no1`, the cytotoxicity at 10 µM is -8.07%.

`O=C(Nc1cnccn1)[C@H]1CC[C@@H]2[C@@H](CCN2Cc2ccoc2)O1`: the cytotoxicity at 10 µM came to 8.86%.

`Cc1ccc(NC2CCN(C(=O)CCn3nc(C)cc3C)CC2)nn1`: the cytotoxicity at 10 µM is -9.66%.

For `CCS(=O)(=O)Nc1ccc(C(=O)NCCCN2CCCC2)cc1`, the cytotoxicity at 10 µM came to 1.83%.

With `CCc1nc(Cn2ccnc2-c2nccn2C)no1`, the cytotoxicity at 10 µM is -42%.

Take `O=C1[C@H]2CN(S(=O)(=O)C3CC3)C[C@H]2CN1Cc1cccnc1`: the cytotoxicity at 10 µM is -0.0545%.

Take `Cc1cc(C)c(CNC(=O)NCCC2CCCO2)c(=O)[nH]1` (centres undefined): the cytotoxicity at 10 µM is -6.33%.

Take `Cc1nc(C(=O)N2CCCC(c3ccc4sc(N)nc4n3)C2)co1` (centres undefined): the cytotoxicity at 10 µM is -11.9%.

On to `Cc1nc(C)n(CC2CCCN2Cc2cscn2)n1` (centres undefined), for which the cytotoxicity at 10 µM is -2.05%.

As to `CCN(CC)C(=O)c1nc2c(s1)CCN(Cc1cccc(OC)c1)CC2`, the cytotoxicity at 10 µM is 2.77%.

On to `COCC(C)NC(=O)N1CCN(S(C)(=O)=O)CC1` (centres undefined), for which the cytotoxicity at 10 µM was -6.53%.

As for `Cc1cccc(C(=O)N2CCn3c(CN4CCN(C)CC4)cnc3C2)n1`, the cytotoxicity at 10 µM was -75.2%.

As to `CCC(C)C(=O)NCc1c(C)nn(C)c1N1CCCN(C)CC1` (centres undefined), the cytotoxicity at 10 µM was determined as 4.24%.

Take `CN(C)c1cccc(C(=O)N2C[C@@H]3CC[C@H]2CN(C(=O)C2CCC2)C3)c1`: the cytotoxicity at 10 µM is -0.69%.

With `COc1cc2c(cc1CNC(Cc1cccs1)c1nccs1)OCO2` (centres undefined), the cytotoxicity at 10 µM is -1.88%.

Regarding `COc1ccc(CNC(=O)CNc2ccccc2OC)cc1`, the cytotoxicity at 10 µM was -2.25%.

For the compound `COc1nn(C)c2c1CCCN(S(=O)(=O)c1ccccc1F)C2`, the cytotoxicity at 10 µM is -109%.

Take `CCOc1ccccc1-n1c(C2CC2)n[nH]c1=O`: the cytotoxicity at 10 µM was determined as 1.12%.

With `CCn1ccc(C(=O)Nc2ccc3c(c2)C(C)(C)C(=O)N3C)n1`, the cytotoxicity at 10 µM came to 12.2%.

Regarding `COc1ccnc(N2CCN(C(=O)N3CCOCC3)CC2)n1`, the cytotoxicity at 10 µM is -1.64%.

Take `COCc1cnc2n1CCN(S(=O)(=O)c1c(C)nn(C)c1C)C2C` (centres undefined): the cytotoxicity at 10 µM stood at 15.4%.

Consider `O=C1CC[C@H](C(=O)Nc2cnn(-c3ccccc3Br)c2)N1`, for which the cytotoxicity at 10 µM is -2.84%.

For the compound `O=C(CCC(F)(F)F)N1CCCC2(CCC(=O)N(CC3CC3)C2)C1` (centres undefined), the cytotoxicity at 10 µM is 7.4%.

As to `c1cnc(-c2noc(C3CN(Cc4ccsc4)C3)n2)cn1`, the cytotoxicity at 10 µM is 0.435%.

On to `CC(Nc1nc2c(cnn2C)c(=O)[nH]1)c1ccc2c(c1)CCCC2` (centres undefined), for which the cytotoxicity at 10 µM was 9.62%.

In the case of `COc1ccc(OCCN(C)c2cc(C)nc(N)n2)cc1`, the cytotoxicity at 10 µM was found to be 49.5%.

With `O=S(=O)(C1CC1)N1CCC2(CN(c3ccccn3)C2)C1`, the cytotoxicity at 10 µM was found to be 5.25%.

For the compound `CC(=O)NCCc1ccc(S(=O)(=O)Nc2ccc(C)c(F)c2)s1`, the cytotoxicity at 10 µM worked out at 5.72%.

On to `Cc1cc(S(=O)(=O)N2CCCc3ccccc32)sc1C(=O)O`, for which the cytotoxicity at 10 µM is -13.5%.

In the case of `CCn1c(Cn2cncn2)nnc1C1CCN(Cc2cccnc2)CC1`, the cytotoxicity at 10 µM was determined as 5.91%.

Consider `O=C(c1cccnn1)N1C[C@@H]2CC[C@H](Oc3cccc(F)c3)[C@@H]2C1`, for which the cytotoxicity at 10 µM was -13.6%.

For the compound `CCn1cc(C(=O)N2CCCC(c3nccs3)C2)cn1` (centres undefined), the cytotoxicity at 10 µM was -4.19%.

For the compound `O=c1ccc(-c2ccccc2F)nn1CN1CCCCCC1`, the cytotoxicity at 10 µM turned out to be 5.76%.

`CC(C(=O)N1CCN(C)CC1)n1cc(Br)cn1` (centres undefined): the cytotoxicity at 10 µM is 3.6%.

For the compound `COc1ccc(N2CCC(N(C)C(=O)Nc3ccncc3)CC2)cc1`, the cytotoxicity at 10 µM was found to be 3.12%.

Turning to `Cc1nn(C)c2cnn(CC(=O)NCc3cccs3)c12`, the cytotoxicity at 10 µM came out at 6.28%.

`CNc1cccc(C2CCCN(C(=O)c3cscn3)C2)n1` (centres undefined): the cytotoxicity at 10 µM is -11.3%.

With `O=C(NCc1cccnc1-n1cncn1)c1cc(Cl)ccn1`, the cytotoxicity at 10 µM is -3.76%.

For `Cc1nnc2n1CCN(CCOc1ccc(C(C)(C)C)cc1)C2`, the cytotoxicity at 10 µM is -17.1%.

Consider `Cc1nnc(NC(=O)CCc2c(C)nn3cnnc3c2C)s1`, for which the cytotoxicity at 10 µM is -1.7%.

Take `O=C(NCCNS(=O)(=O)c1cc(F)cc(F)c1)c1ccoc1`: the cytotoxicity at 10 µM is -1.33%.

For the compound `Cc1cc(NC2CC3(CCN(Cc4cscn4)C3)C2)ncn1` (centres undefined), the cytotoxicity at 10 µM is -2.13%.

As for `CCc1nc(C)c(C(=O)NCC2COc3cc(OC)ccc3C2)o1` (centres undefined), the cytotoxicity at 10 µM amounted to 54.6%.

For the compound `Cn1nc(C(=O)NCCc2ccc(OC3CCCC3)cc2)ccc1=O`, the cytotoxicity at 10 µM was -2.61%.

With `COc1ccccc1OCC(=O)N1C[C@@H]2CN(C)CCO[C@@H]2C1`, the cytotoxicity at 10 µM is -2.94%.

Turning to `CC(C)(C)c1cc(C[C@H]2CNCC[C@H]2CC(=O)Nc2ccccc2)no1`, the cytotoxicity at 10 µM is -2.4%.

For `COCCN1CCOCC12CCN(C(=O)c1c[nH]c3ccccc13)CC2`, the cytotoxicity at 10 µM is -69.8%.

With `CN(C)C(C(=O)N1CCC(N2CCSCC2)CC1)c1ccccc1F` (centres undefined), the cytotoxicity at 10 µM was determined as 9.22%.

Take `CCN1CCN(C2CCN(Cc3ccc(Cl)s3)CC2)C1=O`: the cytotoxicity at 10 µM is 13.1%.

As for `O=C(c1cccs1)N1CC[C@H]2C[C@@H](c3nnc(C4CC4)o3)O[C@@H]2C1`, the cytotoxicity at 10 µM was -109%.

Values taken from ChEMBL document CHEMBL4513216, “Probing the Open Global Health Chemical Diversity Library for Multistage-Active Starting Points for Next-Generation Antimalarials” (ACS Infect Dis, 2020).
